Measured values as given in ChEMBL document CHEMBL1137968, “Carbazates as potent inhibitors of hormone-sensitive lipase” (Bioorg Med Chem Lett, 2004).
pIC50: −log10 of the molar value.

Key:
[1] = molecular target: T1, Hormone-sensitive lipase (Homo sapiens) (UniProt Q05469); experiment: Inhibition of recombinant human hormone sensitive lipase (HSL); parameters: concentration or dose not given beside the values; conditions: concentration not given here
T1 sequence (whole entry): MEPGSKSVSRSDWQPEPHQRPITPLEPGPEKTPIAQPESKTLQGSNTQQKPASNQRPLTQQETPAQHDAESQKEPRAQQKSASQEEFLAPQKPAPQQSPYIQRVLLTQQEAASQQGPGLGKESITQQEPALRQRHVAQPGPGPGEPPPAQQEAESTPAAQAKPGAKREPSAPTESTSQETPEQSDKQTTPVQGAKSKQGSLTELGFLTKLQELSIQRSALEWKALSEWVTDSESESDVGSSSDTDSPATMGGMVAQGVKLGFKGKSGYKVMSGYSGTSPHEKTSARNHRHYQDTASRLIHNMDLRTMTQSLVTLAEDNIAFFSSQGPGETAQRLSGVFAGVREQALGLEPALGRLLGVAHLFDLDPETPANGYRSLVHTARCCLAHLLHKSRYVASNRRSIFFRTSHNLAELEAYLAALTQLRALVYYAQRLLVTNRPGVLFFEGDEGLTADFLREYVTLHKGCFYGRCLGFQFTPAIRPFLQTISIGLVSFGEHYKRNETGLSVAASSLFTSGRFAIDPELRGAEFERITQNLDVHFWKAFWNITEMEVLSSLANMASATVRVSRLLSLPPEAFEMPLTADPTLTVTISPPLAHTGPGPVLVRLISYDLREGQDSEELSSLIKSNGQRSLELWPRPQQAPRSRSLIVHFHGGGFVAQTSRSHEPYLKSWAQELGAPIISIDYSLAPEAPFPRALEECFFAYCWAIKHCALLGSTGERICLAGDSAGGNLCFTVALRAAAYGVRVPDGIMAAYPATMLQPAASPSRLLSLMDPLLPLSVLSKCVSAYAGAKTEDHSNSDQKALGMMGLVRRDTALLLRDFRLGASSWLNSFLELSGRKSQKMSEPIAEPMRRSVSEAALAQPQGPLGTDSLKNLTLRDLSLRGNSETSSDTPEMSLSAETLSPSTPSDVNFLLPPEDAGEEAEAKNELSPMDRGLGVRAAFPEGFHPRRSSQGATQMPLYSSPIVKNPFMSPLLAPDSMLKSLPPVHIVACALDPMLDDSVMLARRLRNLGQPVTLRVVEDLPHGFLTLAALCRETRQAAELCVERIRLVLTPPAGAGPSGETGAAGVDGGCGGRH
In short: (§1)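 Purified recombinant human HSL (specific activity 2.6 U/mg protein) with triolein substrate. Activity measured at 37 °C as ³H-oleic acid release over time from a ³H-trioleoylglycerol emulsion stabilized with phospholipids. Bovine serum albumin served as fatty acid acceptor.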

Hormone-sensitive lipase = molecular target: T2, Hormone-sensitive lipase (Homo sapiens, UniProt Q05469); experiment: Inhibition of human recombinant hormone sensitive lipase.; in short: as §1
T2 sequence (Q05469 whole entry): T1 sequence (whole entry)

| inhibition [1] | pIC50 (Hormone-sensitive lipase) | SMILES |
| --- | --- | --- |
| 8% | – | CC(C)(C)OC(=O)NN1CCc2ccccc2C1 |
| 100% | 8.30 | O=C(Cc1ccc(OC(=O)NN2CCOCC2)cc1)OCc1ccccc1 |
| 95% | 6.15 | COC(=O)Cc1ccc(OC(=O)NN2CCOCC2)cc1 |
| 20% | – | CC(=O)Nc1ccc(OC(=O)NN2CCOCC2)cc1 |
| 99% | 6.86 | CCOC(=O)Cc1ccc(OC(=O)NN2CCOCC2)cc1 |
| 9% | – | CCOC(=O)NN1CCc2ccccc2C1 |
| 97% | – | COc1ccc(OC(=O)NN2CCc3ccccc3C2)cc1 |
| 57% | – | COC(=O)c1ccc(OC(=O)NN2CCc3ccccc3C2)cc1 |
| 100% | 9.00 | CC(C)(C)C1CCC(C(=O)Nc2ccc(OC(=O)NN3CCOCC3)cc2)CC1 (stereo unspecified) |
| 21% | – | O=C(NN1CCc2ccccc2C1)Oc1ccc(C(=O)c2ccccc2)cc1 |
| 98% | – | CC(C)(C)OC(=O)Nc1ccc(OC(=O)NN2CCc3ccccc3C2)cc1 |
| 7% | – | CC(=O)Nc1ccc(OC(=O)NN2CCc3ccccc3C2)cc1 |
| 100% | 7.62 | O=C(NN1CCCC1)Oc1ccc(Cl)cc1 |
| 99% | 8.00 | O=C(NN1CCOCC1)Oc1ccc(NC(=O)C2CCCCC2)cc1 |
| 99% | 7.33 | CC(C)(C)CC(=O)Nc1ccc(OC(=O)NN2CCOCC2)cc1 |
| 98% | – | O=C(NN1CCc2ccccc2C1)Oc1ccc(Cl)cc1 |
| 3% | – | O=C(NN1CCc2ccccc2C1)Oc1c(Cl)cccc1Cl |
| 76% | – | COc1ccccc1OC(=O)NN1CCc2ccccc2C1 |
| 84% | 5.49 | CCCC(=O)Nc1ccc(OC(=O)NN2CCOCC2)cc1 |
| 4% | – | O=C(NN1CCc2ccccc2C1)OCc1ccccc1 |
| 99% | – | O=C(NN1CCCCC1)Oc1ccc(Cl)cc1 |

| SMILES | inhibition [1] | pIC50 (Hormone-sensitive lipase) |
| --- | --- | --- |
| O=C(NN1CCc2ccccc2C1)Oc1ccccc1 | – | 6.69 |
| CN(C(=O)Oc1ccc(Cl)cc1)N1CCc2ccccc2C1 | 2% | – |
| O=C(NN1CCc2ccccc2C1)Oc1ccc(Cc2ccccc2)cc1 | 97% | 7.01 |
| CN1CCN(NC(=O)Oc2ccc(Cl)cc2)CC1 | 98% | 6.29 |
| CC1c2ccccc2CCN1NC(=O)Oc1ccc(Cl)cc1 (stereo unspecified) | 91% | 7.49 |
| CC1Cc2ccccc2CN1NC(=O)Oc1ccc(Cl)cc1 (stereo unspecified) | 99% | 7.46 |
| O=C(NN1CCOCC1)Oc1ccc(Cl)cc1 | 99% | 6.74 |
